A word on the MIC: it is the least concentration at which growth counts as inhibited. Low readings indicate a more susceptible organism, high ones a less susceptible organism. As a reminder, the mortality is the percentage killed.

Data on nine compounds can be found in ChEMBL document CHEMBL1156416, “Influence of high mutation rates on the mechanisms and dynamics of in vitro and in vivo resistance development to single or combined antipseudomonal agents” (Antimicrob Agents Chemother, 2007).

Values after ≈ are worked out from the molar mass of the structure shown. Active and inactive are the calls of the source. The rule behind the calls is not given here.

Data set [1] has as its system Pseudomonas aeruginosa. The data set can be described thus: Antibacterial activity against Pseudomonas aeruginosa PAOdeltamutS by Etest. The data set is classed as functional. A digest of the protocol:
(§1)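 Etest strips were applied on Mueller-Hinton agar following the manufacturer's recommendations. For PAOΔmutS, the MIC read was that of the main population, ignoring resistant colonies growing within the inhibition ellipse.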

The subject of data set [2] is Pseudomonas aeruginosa. The data set can be described thus: Antibacterial activity against Pseudomonas aeruginosa PAO1 by Etest. In kind it is functional. In outline:
as §1

For data set [3], the system named is Pseudomonas aeruginosa. The data set can be described thus: Antibacterial activity against Pseudomonas aeruginosa PAO1 infected in C57BL/6J mouse assessed as mortality at 70 mg/kg, ip administered every 3 hrs. As to conditions: route intraperitoneal. In kind it is functional. A digest of the protocol:
(§2)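 Female C57BL/6J mice (20–25 g) were infected transtracheally under ketamine/xylazine with about 2 × 10⁴ agarose-bead-embedded cells. Beginning 24 h later, they received ceftazidime 70 mg/kg every 3 h or a sterile water placebo for 3 days. There were 30 mice per group from two independent experiments of 15. Mortality was recorded as the percentage of animals per group.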

Data set [4] deals with Mus musculus. The data set can be described thus: fAUC (0 to 24 hrs) in Pseudomonas aeruginosa PAO1 infected C57BL/6J mouse at 70 mg/kg, ip administered every 3 hrs. In kind it is ADME, organism-based. Further details: dose 70 mg/kg, route intraperitoneal. Particulars: in vivo.
Data set [5] concerns Pseudomonas aeruginosa. Put plainly: Antibacterial activity against Pseudomonas aeruginosa PAOdeltamutS infected in C57BL/6J mouse assessed as lung bacterial count at 70 mg/kg, ip administered every 3 hrs. The data set is classed as functional, organism-based. More on the design: dose 70 mg/kg. In outline: (§3)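 Female C57BL/6J mice (20–25 g) were anesthetized with ketamine/xylazine ip. They were inoculated transtracheally with about 2 × 10⁴ cells embedded in agarose beads. Ceftazidime 70 mg/kg every 3 h (or sterile water placebo) started 24 h after inoculation and ran for 3 days, 30 mice per group in two experiments. Lungs were taken 24 h after treatment ended, homogenized in saline, diluted 1/10 serially and plated on MHA; median counts were reported.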

A short description of data set [6]: Half life of free unbound fraction in Pseudomonas aeruginosa PAO1 infected C57BL/6J mouse at 70 mg/kg, ip administered every 3 hrs. The data set is classed as ADME, organism-based. More on the design: dose 70 mg/kg, route intraperitoneal. As to conditions: in vivo, read-out: t1/2 unbound fraction (converted).
The test system of data set [7] is Pseudomonas aeruginosa. Put plainly: f%T>MIC in Pseudomonas aeruginosa PAO1 infected C57BL/6J mouse at 70 mg/kg, ip administered every 3 hrs. The data set is classed as functional. As to conditions: route intraperitoneal.
Data set [8] can be described thus: fCmax/MIC ratio in Pseudomonas aeruginosa PAO1 infected C57BL/6J mouse at 70 mg/kg, ip administered every 3 hrs. In kind it is functional. Particulars: route intraperitoneal.
Data set [9] in a line: fCmax/MIC ratio in Pseudomonas aeruginosa PAOdeltamutS infected C57BL/6J mouse at 70 mg/kg, ip administered every 3 hrs. Particulars: route intraperitoneal. In kind it is functional.
The test system of data set [10] is Pseudomonas aeruginosa. Put plainly: Antibacterial activity against Pseudomonas aeruginosa PAO1 infected in C57BL/6J mouse assessed as lung bacterial count at 70 mg/kg, ip administered every 3 hrs. Further details: dose 70 mg/kg. The data set is classed as functional, organism-based. In outline:
as §3

The test system of data set [11] is Pseudomonas aeruginosa. Put plainly: Antibacterial activity against Pseudomonas aeruginosa PAOdeltamutS infected in C57BL/6J mouse assessed as mortality at 70 mg/kg, ip administered every 3 hrs. The data set is classed as functional. As to conditions: route intraperitoneal. A digest of the protocol:
as §2

The nature of data set [12]: fAUC (0 to 24 hrs)/MIC ratio in Pseudomonas aeruginosa PAOdeltamutS infected C57BL/6J mouse at 70 mg/kg, ip administered every 3 hrs. Particulars: route intraperitoneal. The data set is classed as functional.
Data set [13] deals with Mus musculus. The data set can be described thus: fCmax in Pseudomonas aeruginosa PAO1 infected C57BL/6J mouse at 70 mg/kg, ip administered every 3 hrs. In kind it is ADME, organism-based. Further details: dose 70 mg/kg, route intraperitoneal. Particulars: in vivo.
A short description of data set [14]: fAUC (0 to 24 hrs)/MIC ratio in Pseudomonas aeruginosa PAO1 infected C57BL/6J mouse at 70 mg/kg, ip administered every 3 hrs. In kind it is functional. Particulars: route intraperitoneal.
For data set [15], the system named is Pseudomonas aeruginosa. The data set can be described thus: Antibacterial activity against Pseudomonas aeruginosa PAOdeltamutS infected in C57BL/6J mouse assessed as mortality at 20 mg/kg, ip administered every 6 hrs. The data set is classed as functional. Particulars: route intraperitoneal.
Data set [16] has as its system Pseudomonas aeruginosa. Put plainly: Antibacterial activity against Pseudomonas aeruginosa PAO1 infected in C57BL/6J mouse assessed as mortality at 20 mg/kg, ip administered every 6 hrs. As to conditions: route intraperitoneal. In kind it is functional.
Data set [17] relates to Mus musculus. The data set can be described thus: fAUC (0 to 24 hrs) in Pseudomonas aeruginosa PAO1 infected C57BL/6J mouse at 10 mg/kg, ip administered every 6 hrs. The data set is classed as ADME, organism-based. More on the design: dose 10 mg/kg, route intraperitoneal. As to conditions: in vivo.
Data set [18] can be described thus: fAUC (0 to 24 hrs)/MIC ratio in Pseudomonas aeruginosa PAOdeltamutS infected C57BL/6J mouse at 10 mg/kg, ip administered every 6 hrs. The data set is classed as functional. As to conditions: route intraperitoneal.
The subject of data set [19] is Pseudomonas aeruginosa. Put plainly: Antibacterial activity against Pseudomonas aeruginosa PAOdeltamutS infected in C57BL/6J mouse assessed as mortality at 10 mg/kg, ip administered every 6 hrs. The data set is classed as functional. As to conditions: route intraperitoneal.
Data set [20] deals with Mus musculus. The data set can be described thus: fCmax in Pseudomonas aeruginosa PAO1 infected C57BL/6J mouse at 10 mg/kg, ip administered every 6 hrs. In kind it is ADME, organism-based. More on the design: dose 10 mg/kg, route intraperitoneal. Particulars: in vivo.
Data set [21] can be described thus: fAUC (0 to 24 hrs)/MIC ratio in Pseudomonas aeruginosa PAO1 infected C57BL/6J mouse at 10 mg/kg, ip administered every 6 hrs. In kind it is functional. Particulars: route intraperitoneal.
Data set [22] concerns Pseudomonas aeruginosa. The data set can be described thus: Antibacterial activity against Pseudomonas aeruginosa PAO1 infected in C57BL/6J mouse assessed as lung bacterial count at 10 mg/kg, ip administered every 6 hrs. In kind it is functional, organism-based. More on the design: dose 10 mg/kg.
Data set [23] can be described thus: fCmax/MIC ratio in Pseudomonas aeruginosa PAO1 infected C57BL/6J mouse at 10 mg/kg, ip administered every 6 hrs. Particulars: route intraperitoneal. The data set is classed as functional.
Data set [24] is described as follows: fCmax/MIC ratio in Pseudomonas aeruginosa PAOdeltamutS infected C57BL/6J mouse at 10 mg/kg, ip administered every 6 hrs. The data set is classed as functional. As to conditions: route intraperitoneal.
The subject of data set [25] is Pseudomonas aeruginosa. Put plainly: Antibacterial activity against Pseudomonas aeruginosa PAO1 infected in C57BL/6J mouse assessed as mortality at 10 mg/kg, ip administered every 6 hrs. In kind it is functional. Particulars: route intraperitoneal.
Data set [26] can be described thus: Half life of free unbound fraction in Pseudomonas aeruginosa PAO1 infected C57BL/6J mouse at 10 mg/kg, ip administered every 6 hrs. Further details: dose 10 mg/kg, route intraperitoneal. The data set is classed as ADME, organism-based. Particulars: in vivo, read-out: t1/2 unbound fraction (converted).
The subject of data set [27] is Pseudomonas aeruginosa. Put plainly: Antibacterial activity against Pseudomonas aeruginosa PAOdeltamutS infected in C57BL/6J mouse assessed as lung bacterial count at 10 mg/kg, ip administered every 6 hrs. In kind it is functional, organism-based. Further details: dose 10 mg/kg.

On to `CO/N=C(\C(=O)N[C@@H]1C(=O)N2C(C(=O)[O-])=C(C[N+]3(C)CCCC3)CS[C@H]12)c1csc(N)n1`, for which the MIC with Pseudomonas aeruginosa [1] and against Pseudomonas aeruginosa [2] was 1 µg/mL (≈ 2.08 µM) each time.
In the case of `C[C@H]1[C@H](NC(=O)/C(=N\OC(C)(C)C(=O)O)c2csc(N)n2)C(=O)N1S(=O)(=O)O` [AZTREONAM], the MIC with Pseudomonas aeruginosa [1] and with Pseudomonas aeruginosa [2] was 1.5 µg/mL (≈ 3.44 µM) each time.
On to `CC(C)(O/N=C(\C(=O)N[C@@H]1C(=O)N2C(C(=O)[O-])=C(C[n+]3ccccc3)CS[C@H]12)c1csc(N)n1)C(=O)O` [CEFTAZIDIME], for which the MIC with Pseudomonas aeruginosa [1] and against Pseudomonas aeruginosa [2] was 1 µg/mL (≈ 1.83 µM) in each case. In addition, the mortality at 70 mg/kg in the data set on Pseudomonas aeruginosa [3] came out at 56.7%; in the data set on Pseudomonas aeruginosa [11], 43.3%. In the data set with Mus musculus [4], this compound returned a fAUC of 593.6 µg·h/mL. The outcome in the data set on Pseudomonas aeruginosa [5] and with Pseudomonas aeruginosa [10] was Active. In addition, in [6], the half-life was 24 min. Besides, the “f %t > MIC” value with Pseudomonas aeruginosa [7] was 54%. The figures for the fc max (in data set [8]; in data set [9]; in the data set with Mus musculus [13]) were 183, 183 and 183.1 mg/L, respectively. The fAUC/MIC in data set [12] and in [14] was 594 throughout.
Take `O=C(N[C@H](CO)[C@H](O)c1ccc([N+](=O)[O-])cc1)C(Cl)Cl` [CHLORAMPHENICOL]: the MIC against Pseudomonas aeruginosa [1] and in the data set with Pseudomonas aeruginosa [2] was 32 µg/mL (≈ 99 µM) each time.
Regarding `O=C(O)c1cn(C2CC2)c2cc(N3CCNCC3)c(F)cc2c1=O` [CIPROFLOXACIN], in the data set on Pseudomonas aeruginosa [1], the MIC worked out at 0.12 µg/mL (≈ 0.362 µM). Further, the mortality at 20 mg/kg in the data set with Pseudomonas aeruginosa [15] and in the data set with Pseudomonas aeruginosa [16] was 26.7% each time.
Turning to `C[C@@H](O)[C@H]1C(=O)N2C(C(=O)O)=C(SCCNC=N)C[C@H]12` [IMIPENEM ANHYDROUS], the MIC in the data set with Pseudomonas aeruginosa [1] and with Pseudomonas aeruginosa [2] was 1.5 µg/mL (≈ 5.01 µM) in each case.
For the compound `C[C@@H](O)[C@H]1C(=O)N2C(C(=O)O)=C(S[C@@H]3CN[C@H](C(=O)N(C)C)C3)[C@H](C)[C@H]12` [MEROPENEM], the minimum inhibitory concentration (MIC) came to 0.75 µg/mL (≈ 1.96 µM) in the data set on Pseudomonas aeruginosa [1] and 0.5 µg/mL (≈ 1.3 µM) in the data set on Pseudomonas aeruginosa [2].
The matching figures for `CN(C)[C@@H]1C(O)=C(C(N)=O)C(=O)[C@@]2(O)C(O)=C3C(=O)c4c(O)cccc4[C@@](C)(O)[C@H]3C[C@@H]12` [TETRACYCLINE]: 24 µg/mL (≈ 54 µM) and 24 µg/mL (≈ 54 µM).
Consider `NC[C@H]1O[C@H](O[C@H]2[C@H](O)[C@@H](O[C@H]3O[C@H](CO)[C@@H](O)[C@H](N)[C@H]3O)[C@H](N)C[C@@H]2N)[C@H](N)C[C@@H]1O` [TOBRAMYCIN], for which, in the data set with Mus musculus [17], the fAUC was determined as 42.96 µg·h/mL. The fAUC/MIC in data set [18] and in data set [21] was 43 throughout. Besides, the MIC with Pseudomonas aeruginosa [1] and against Pseudomonas aeruginosa [2] was 1 µg/mL (≈ 2.14 µM) throughout. Further, the mortality at 10 mg/kg with Pseudomonas aeruginosa [19] worked out at 60%; with Pseudomonas aeruginosa [25], 66.7%. The same compound returned a fc max with Mus musculus [20] of 19.07 mg/L. The “f %t > MIC” value in the data set with Pseudomonas aeruginosa [22] and in the data set on Pseudomonas aeruginosa [27] was “Active” each time. The “fc max/MIC” value in data set [23] and in data set [24] was 19 throughout. Also, the half-life in data set [26] was 33 min.
